Laboratory results from ChEMBL document CHEMBL1122337, “Syntheses of iron bis(pyridoxal isonicotinoylhydrazone)s and the in vivo iron-removal properties of some pyridoxal derivatives” (J Med Chem, 1983).

Assays:
Type in all cases: ADME, organism-based
Rattus norvegicus [1] = experiment: % distribution of the radioiron in rat kidney followed by intravenous injection of chelating agent; settings: in vivo
Rattus norvegicus [2] = experiment: % distribution of the radioiron in rat liver followed by intravenous injection of chelating agent; settings: in vivo
Rattus norvegicus [3] = species on record: Rattus norvegicus; experiment: […] determined in urine of rat followed by […] of chelating agent; settings: in vivo, iv
Summary of the method: (§1)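 Normal rats. Storage iron was labelled with [⁵⁹Fe]ferritin, given im as 1 mL in sterile normal saline (0.2–0.4 μCi ⁵⁹Fe/mL, 40 μg ferritin iron). The ferritin was prepared in vivo from [⁵⁹Fe]citrate in iron-dextran-loaded rats. Chelator was given separately afterwards, 40 mg im as aqueous solution. Blood, liver, spleen and kidney were gamma-counted. Stool and urine were collected separately in metabolic cages. Results are percent of injected ⁵⁹Fe.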

Rattus norvegicus [4] = experiment: % distribution of the radioiron in blood of rat followed by intravenous injection of chelating agent; settings: in vivo
Rattus norvegicus [5] = experiment: % distribution of the radioiron in rat spleen followed by intravenous injection of chelating agent; settings: in vivo
Rattus norvegicus [6] = species on record: Rattus norvegicus; experiment: […] determined in faces of rat followed by […] of chelating agent; settings: in vivo, iv; summary of the method: as §1
Rattus norvegicus [7] = experiment: % distribution of the radioiron in blood of rats followed by intravenous injection of transferrin pre-incubated with 10 mg of chelating agent; settings: in vivo
Summary of the method: (§2)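 Normal rats. Fresh rat plasma was labelled with ⁵⁹FeCl₃ plus excess citrate (citrate:Fe >50:1; final 0.5 μCi ⁵⁹Fe/mL). It was preincubated with 10 mg chelating agent and 1 mL was injected iv. Blood (1 mL), weighed liver portions, and whole spleen and kidney were counted in a well-type gamma counter. Feces and urine were collected separately in metabolic cages. Results are percent of injected ⁵⁹Fe ± SD.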

Rattus norvegicus [8] = experiment: % distribution of the radioiron in rat liver followed by intravenous injection of transferrin preincubated with 10 mg of chelating agent; settings: in vivo; summary of the method: as §2
Rattus norvegicus [9] = experiment: % excretion of radioiron determined in urine of rat followed by intravenous injection of transferrin preincubated with 10 mg of chelating agent; settings: in vivo; summary of the method: as §2
Rattus norvegicus [10] = experiment: % distribution of the radioiron in rat kidney followed by intravenous injection of transferrin pre-incubated with 10 mg of chelating agent; settings: in vivo; summary of the method: as §2
Rattus norvegicus [11] = experiment: % distribution of the radioiron in rat spleen followed by intravenous injection of transferrin pre-incubated with 10 mg of chelating agent; settings: in vivo; summary of the method: as §2
Rattus norvegicus [12] = experiment: % excretion of radioiron determined in feces of rat followed by intravenous injection of transferrin pre-incubated with 10 mg of chelating agent; settings: in vivo; summary of the method: as §2

SMILES	Distribution (Rattus norvegicus [1]) [%]	Distribution (Rattus norvegicus [2]) [%]	Distribution (Rattus norvegicus [3]) [%]	Distribution (Rattus norvegicus [4]) [%]	Distribution (Rattus norvegicus [5]) [%]	Distribution (Rattus norvegicus [6]) [%]	Distribution (Rattus norvegicus [7]) [%]	Distribution (Rattus norvegicus [8]) [%]	Distribution (Rattus norvegicus [9]) [%]	Distribution (Rattus norvegicus [10]) [%]	Distribution (Rattus norvegicus [11]) [%]	Distribution (Rattus norvegicus [12]) [%]
Cc1ncc(CO)c(/C=N/NC(N)=O)c1O	0.3	82.4	0.09	12.3	1	4.1						
CC(=O)OCc1cnc(C)c(O)c1/C=N\NC(=O)c1ccncc1							31.7	15.7	0.8	0.8	0.6	10.4
Cc1ncc(CO)c(/C=N/Nc2nc(-c3ccccc3)cs2)c1O	0.5	66.7	0.04	19.6	0.6	8.2						
Cc1csc(N/N=C/c2c(CO)cnc(C)c2O)n1	0.4	60.2	0.01	19.1	0.8	6.5						
CCOC(=O)N/N=C/c1c(CO)cnc(C)c1O	0.4	63.8	0.03	19	0.7	8.6						
Cc1ncc(CO)c(/C=N/NC(=O)OC(C)(C)C)c1O	0.4	63.2	0.08	19.4	0.55	7.3						
Cc1ncc(CO)c(/C=N/NC(=O)c2cccnc2)c1O							39.6	16.2	0.3	1	0.9	6
COc1ccc(COC(=O)N/N=C/c2c(CO)cnc(C)c2O)cc1							27	14.7	0.02	0.8	0.6	3.3
Cc1ncc(CO)c(/C=N/NC(=O)c2ccnc3ccccc23)c1O							27.9	12.6	0.4	1	0.6	6.8
CC(=O)N(O)CCCCCNC(=O)CCC(=O)N(O)CCCCCNC(=O)CCC(=O)N(O)CCCCCN [DEFEROXAMINE]	0.3	71.3	0.08	1.8	0.4	15.5	7.4	3	62.9	0.6	0.2	18.7
Cc1ncc(CO)c(/C=N/NC(=O)c2ccncc2)c1O [PYRIDOXAL ISONICOTINOYL HYDRAZONE]	0.3	78.7	0.05	2.3	0.5	12	32	9.6	4.3	0.6	0.4	32.8
